One data set can be described thus: Drug loading efficiency. The class given is physicochemical. The settings on record: (encapsulated drug/total drug) x100%; natural lipid NPs. The gist of the method:
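Loading into natural-lipid nanoparticles measured by dialysis in 10 K MWCO mini devices pre-equilibrated with release medium (3% MeOH, 0.1% Polysorbate 80 in PBS, pH 7.4). Entrapped drug is apical minus basal concentration; free drug is basal concentration. Quantified by HPLC-UV (C18 column, 282 nm). Efficiency = encapsulated/total drug ×100%, from three batches.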

Data set [1] can be described thus: Pharmacokinetics and tissue bio-distribution after single oral administration. The settings on record: for Level in most of the blood samples: after oral free-6-S or 6-S-NL 5 mg/kg. Format: in vivo, C57BL/6J mice. The method, boiled down:
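Single oral gavage of 5 mg/kg to fasted (4 h) female C57BL/6J mice, as free test compound in 0.5% CMC-Na/PBS or as lipid nanoparticles in PBS. Sparse sampling, 3 mice/time point: blood (K₂EDTA) 5 min–8 h; stomach, small intestine, colon, liver and kidney 15 min–8 h. Acetonitrile precipitation, LC-MS/MS (MRM) of parent and metabolites. Cmax and Tmax observed; T1/2 = ln2/k.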

For data set [2] the following is noted: cited from earlier work.
The subject of a further data set is inflamed Raw 264.7 cells. Kind of data set: In vitro anti-inflammation assay. Format: cell-based. The settings on record: 1.0 μg/mL; for IL-1β gene expression / IL-6 gene expression / IL-10 gene expression / TNF-α gene expression: LPS-inflamed Raw 264.7 cells, RT-PCR; for Anti-inflammatory activities compared with 6-shogaol: inflamed Raw 264.7 cells.
The next data set deals with wounded Caco-2 BBE cells. Kind of data set: In vitro wound-healing assay. The class given is cell-based. Particulars: 0.6 mL of 1.0 μg/mL solution; ECIS. The method, boiled down: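 Caco-2 BBE cells were grown on ECIS 8W1E electrode plates in humidified 5% CO₂. At confluence, medium with or without test compound (1.0 μg/mL) or control formulation was added. Monolayers were wounded by a 30 s pulse (40 kHz, 4.5 V), and recovery was followed as impedance, with resistance measured at 500 Hz and 1 V.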

The mark [3] stands for this setting: oral 5 mg/kg, compared to the 6-S-NL group.

Regarding `CCCCC/C=C/C(=O)CCc1ccc(O)c(OC)c1` [6-shogaol], in the data set “Drug loading efficiency”, the Drug loading efficiency is listed as 89.1 ± 2.6%. Moreover, the “Tmax of 6-shogaol in the colon” value in data set [1] (oral 5 mg/kg) was 1.5 h. The “M13 concentrations in the small intestine, comparison” value in data set [1] (oral 5 mg/kg, compared to 6-S-NL) is reported as “higher”. Further, in data set [1] (setting [3]), the “AUC values of M2 and M13 in liver and kidney tissues, comparison” value is on record as “higher”; the “Exposure (AUC) of 6-shogaol in stomach and small intestine tissues, comparison” value is given as “significantly higher”. Besides, the “Effective 6-shogaol concentration in vitro” value in data set [2] is “about 1 μg/mL”.

In the data set “Drug loading efficiency”, `CCCCCC(CC(=O)CCc1ccc(O)c(OC)c1)SC[C@H](NC(=O)CC[C@H](N)C(=O)O)C(=O)NCC(=O)O` (stereo partly shown) [M13] showed a Drug loading efficiency of 83.3 ± 1.9%. Moreover, the “Level in most of the blood samples” value in data set [1] was “below the LLOQ”. In the data set with inflamed Raw 264.7 cells, the IL-1β gene expression entry is listed as “down-regulate”, the IL-6 gene expression entry is given as “down-regulate”, the IL-10 gene expression result was “up-regulate” and the TNF-α gene expression result is on record as “down-regulate”. For the same molecule, the “Anti-inflammatory activities compared with 6-shogaol” value with inflamed Raw 264.7 cells is given as “higher”. For the same molecule, the “Healing of wounded Caco-2 epithelial monolayers compared with 6-shogaol” value in the data set with wounded Caco-2 BBE cells is given as “healed significantly faster”.

`CCCCCC(CC(=O)CCc1ccc(O)c(OC)c1)SC[C@H](N)C(=O)O` (stereo partly shown) [M2]: the Drug loading efficiency in “Drug loading efficiency” was 91.3 ± 3.1%. Besides, the “Level in most of the blood samples” value in data set [1] is given as “below the LLOQ”. In the data set on inflamed Raw 264.7 cells, the IL-1β gene expression entry was “down-regulate”, the IL-6 gene expression entry is given as “down-regulate”, the IL-10 gene expression result is listed as “up-regulate” and the TNF-α gene expression entry is “down-regulate”. Moreover, the “Anti-inflammatory activities compared with 6-shogaol” value with inflamed Raw 264.7 cells is “higher”. Besides, the “Healing of wounded Caco-2 epithelial monolayers compared with 6-shogaol” value with wounded Caco-2 BBE cells is reported as “healed significantly faster”.

Values taken from publication PMC7299768 (Journal of controlled release : official journal of the …, 2020).
